The species entered for data set [1] is Rattus norvegicus. Kind of data set: Effect on pressor activity in vagotomized and ganglion-blocked rat assessed as duration of action relative to angiotensin 2. Type of data set: functional. The method in brief:
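Vagotomized, ganglion-blocked rats received single injections. Duration of action, timed from injection until blood pressure returns to control levels, is compared against an equipressor dose of angiotensin II given by the same procedure.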

The nature of data set [2]: Stability of the compound assessed as microsomal leucine aminopeptidase (unknown origin)-mediated liberation of sarcosine, arginine and valine after 2 hrs by TLC analysis. The data set is classed as ADME, Homo sapiens. The method in brief: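 Peptide (2 mg) in 0.4 mL of 0.5 mol Tris, pH 8.5, plus 0.1 mL of 0.025 mol MnCl2, was incubated at 37 °C with 0.2 mg of microsomal leucine aminopeptidase (25 units/1.83 mg). Acetic acid was added and the mixture lyophilized. Liberated amino acids were detected by TLC and amino acid analysis.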

For data set [3], the species on record is Rattus norvegicus. Description: Effect on pressor activity in vagotomized and ganglion-blocked rat relative to angiotensin 2. Type of data set: functional. The method in brief:
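Pressor response was measured in vagotomized, ganglion-blocked rats by the single-injection procedure. Activity is expressed as a percentage of the pressor activity of angiotensin II, with n injections per value.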

A short description of data set [4]: Stability of the compound assessed as beef pancreas alpha-chymotrypsin-mediated drug degradation up to 3 hrs by TLC analysis. The data set is classed as ADME, Bos taurus. Particulars: cattle, isolated protein. The method in brief: (§1)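 Peptide (5 mg) in 0.5 mL of 0.1 mol ammonium acetate buffer, pH 7.5, was incubated at 37 °C with 0.4 mg of thrice-crystallized bovine pancreatic α-chymotrypsin suspended in buffer. The reaction was stopped with acetic acid, the mixture lyophilized, and fragments checked by TLC on cellulose in suitable solvents.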

The species entered for data set [5] is Rattus norvegicus. Kind of data set: Effect on pressor activity in vagotomized and ganglion-blocked rat assessed as duration of action. The data set is classed as functional. The method in brief: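 Single-injection pressor test in vagotomized, ganglion-blocked rats. Duration of action runs from peptide injection until blood pressure returns to control values.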

Data set [6] is described as follows: Stability of the compound assessed as beef pancreas alpha-chymotrypsin-mediated drug degradation into 2 tetrapeptides after 15 to 20 mins by TLC analysis. Type of data set: ADME, Bos taurus. As to conditions: cattle, isolated protein. The procedure, abridged: as §1
Data set [7] is described as follows: Stability of the compound assessed as microsomal leucine aminopeptidase (unknown origin)-mediated liberation of aspartic acid from position 1 after 5 mins by TLC analysis.

SMILES strings stand for the structures.

For the compound `CC[C@H](C)[C@@H](CC(=O)N[C@@H](Cc1cnc[nH]1)C(=O)N1CCC[C@H]1C(=O)N[C@@H](Cc1ccccc1)C(=O)O)NC(=O)[C@H](Cc1ccc(O)cc1)NC(=O)[C@@H](NC(=O)[C@H](CCCNC(=N)N)NC(=O)CNC)C(C)C`, the Time was 5.3 min in the data set filed under Rattus norvegicus [1] and 4.7 min in the data set listed under Rattus norvegicus [5]. Further, the Stability entry in data set [2] and in data set [4] was “Stable” in each case. This compound also had an Activity in the data set filed under Rattus norvegicus [3] of 29.2%.
For `CC[C@H](C)[C@H](NC(=O)[C@H](Cc1ccc(O)cc1)NC(=O)[C@@H](NC(=O)[C@H](CCCNC(=N)N)NC(=O)[C@@H](N)CC(=O)O)C(C)C)C(=O)N[C@@H](Cc1cnc[nH]1)C(=O)N1CCC[C@H]1C(=O)N[C@@H](Cc1ccccc1)C(=O)O` [ANGIOTENSIN II], the Stability entry in data set [6] and in data set [7] was “Unstable” each time.
In the case of `CC[C@H](C)[C@@H](CC(=O)N[C@@H](Cc1cnc[nH]1)C(=O)N1CCC[C@H]1C(=O)N[C@@H](Cc1ccccc1)C(=O)O)NC(=O)[C@H](Cc1ccc(O)cc1)NC(=O)[C@@H](NC(=O)[C@H](CCCNC(=N)N)NC(=O)[C@@H](N)CC(=O)O)C(C)C`, the results for the Time in the data set filed under Rattus norvegicus [1] and in the data set listed under Rattus norvegicus [5] were 6.3 min and 6.7 min, respectively. Further, the Stability result was “Unstable” in data set [7] and “Stable” in data set [4]. Besides, the Activity in the data set filed under Rattus norvegicus [3] is 2.82%.
As to `CC[C@H](C)[C@H](NC(=O)[C@H](Cc1ccc(O)cc1)NC(=O)[C@@H](NC(=O)[C@H](CCCNC(=N)N)NC(=O)CNC)C(C)C)C(=O)N[C@@H](Cc1cnc[nH]1)C(=O)N1CCC[C@H]1C(=O)N[C@@H](Cc1ccccc1)C(=O)O`, in data set [2], the Stability result was “Stable”.
For `CC[C@H](C)[C@H](NC(=O)C[C@H](Cc1ccc(O)cc1)NC(=O)[C@@H](NC(=O)[C@H](CCCNC(=N)N)NC(=O)CNC)C(C)C)C(=O)N[C@@H](Cc1cnc[nH]1)C(=O)N1CCC[C@H]1C(=O)N[C@@H](Cc1ccccc1)C(=O)O`, the Time was 5.2 min in the data set listed under Rattus norvegicus [1] and 5.5 min in the data set filed under Rattus norvegicus [5]. Also, the Stability entry in data set [2] and in data set [4] was “Stable” each time. In the data set filed under Rattus norvegicus [3], this compound returned an Activity of 1.98%.

For the origin of these results see ChEMBL document CHEMBL3228003, “Synthesis of angiotensin II analogues by incorporating beta-homotyrosine or beta-homoisoleucine residues” (J Med Chem, 1979).
